One data set relates to MCF7. Kind of data set: Antiproliferative activity against human MCF7 cells assessed as reduction in cell viability incubated for 48 hrs by sulforhodamine B assay. To be noted: MCF7, 48 h. In kind it is functional. Summed up:
(§1)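 Cells in RPMI-1640 with 5% FBS, 37 °C, 5% CO2; seeded 0.05×10^6 cells/well, 24 h, then two-fold serial dilutions from 0 to 150 μM (DMSO up to 0.25%) for 48 h. TCA fixation, SRB stain 30 min, dye solubilized in 10 mM Tris, absorbance 515 nm. GI50 from dose-response curve; mean ± SD, at least three independent experiments in duplicate.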
In general terms: In SRB staining, fixed cells bind dye roughly in proportion to their protein.

A short description of data set [1]: Antiproliferative activity against human A375-C5 cells assessed as reduction in cell viability incubated for 48 hrs by sulforhodamine B assay. Format: functional. The note with it: A375-C5, 48 h. Summed up: as §1
The test system of data set [2] is NCI-H460. Briefly: Antiproliferative activity against human NCI-H460 cells assessed as reduction in cell viability incubated for 48 hrs by sulforhodamine B assay. The note with it: NCI-H460, 48 h. In kind it is functional. Summed up: as §1
In data set [3] the test system is NCI-H460. Kind of data set: Induction of mitotic arrest in human NCI-H460 cells assessed as accumulation of bright round shape cells at 3 times of GI50 incubated for 15 hrs by phase contrast microscopy. Format: functional, cell-based.
Data set [4] deals with NCI-H460. Kind of data set: Induction of mitotic arrest in human NCI-H460 cells assessed as condensed chromosome at 3 times of GI50 incubated for 15 hrs by DAPI staining based phase contrast microscopy. Format: functional, cell-based. Summed up:
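NCI-H460 treated 15 h at 3×GI50; DAPI staining of DNA viewed to detect condensed chromosomes of mitotic cells.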

Data set [5] has as its system NCI-H460. Briefly: Induction of mitotic arrest in human NCI-H460 cells assessed as mitotic index at 3 times of GI50 incubated for 15 hrs by DAPI staining based phase contrast microscopy (reference value: 11.3 %). Format: functional.
The subject of data set [6] is NCI-H460. Kind of data set: Induction of mitotic arrest in human NCI-H460 cells assessed as abnormal mitotic spindle morphology at 3 times of GI50 incubated for 15 hrs by immunostaining based fluorescence microscopy. In kind it is functional, cell-based. In a few lines:
(§2)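 NCI-H460 on poly-L-lysine coverslips treated 15 h at 3×GI50; fixed in 2% paraformaldehyde, 0.5% Triton X-100 permeabilization, 10% FBS blocking; mouse anti-α-tubulin (1:2500) then Alexa Fluor 488 secondary (1:1500); DAPI 2 µg/mL. Fluorescence microscopy of spindles; multipolar spindles as percentage of total spindles; mean ± SD, three independent experiments.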

Data set [7] concerns NCI-H460. Kind of data set: Induction of mitotic arrest in human NCI-H460 cells assessed as decrease in chromosome align at metaphase plate at 3 times of GI50 incubated for 15 hrs by DAPI staining based fluorescence microscopy. In kind it is functional, cell-based. Summed up: as §2
Data set [8] concerns NCI-H460. Briefly: Induction of mitotic arrest in human NCI-H460 cells assessed as multipolar spindles at 3 times of GI50 incubated for 15 hrs by fluorescence microscopy (reference value: 2 %). Format: functional. Summed up: as §2
For data set [9], the system named is NCI-H460. Briefly: Induction of cell death in human NCI-H460 cells assessed as abnormal nuclear morphology at 3 times of GI50 incubated for 24 hrs by DAPI staining based fluorescence microscopy. In kind it is functional. In a few lines: (§3)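 NCI-H460 cells exposed 24 h, DAPI-stained for DNA, nuclear morphology and micronucleation examined by fluorescence microscopy.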

Data set [10] has as its system NCI-H460. Briefly: Induction of cell death in human NCI-H460 cells assessed as micronucleation at 3 times of GI50 incubated for 24 hrs by DAPI staining based fluorescence microscopy. Format: functional. Summed up: as §3
Data set [11] relates to NCI-H460. Kind of data set: Cytotoxicity against human NCI-H460 cells assessed as reduction in cell viability at 1 times of GI50 incubated for 48 hrs by MTT assay relative to control. Format: functional. In a few lines:
(§4)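 MTT 0.5 mg/ml in serum-free medium 4 h; formazan dissolved in isopropanol/Triton/HCl 2 h; absorbance 570 nm. Viability relative to untreated cells; mean ± SD of at least three independent experiments.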
In general terms: Tetrazolium dyes change colour on reduction, which living cells bring about.

Data set [12] has as its system NCI-H460. Briefly: Cytotoxicity against human NCI-H460 cells assessed as reduction in cell viability at 0.5 times of GI50 incubated for 48 hrs by MTT assay relative to control. Format: functional. In a few lines: as §4
In data set [13] the test system is NCI-H460. Kind of data set: Potentiation of paclitaxel-induced cytotoxicity against human NCI-H460 cells assessed as reduction in cell viability at 1 times of GI50 incubated for 48 hrs by MTT assay (reference value: 92.3 %). In kind it is functional. In a few lines: as §4
The subject of data set [14] is NCI-H460. Kind of data set: Potentiation of paclitaxel-induced cytotoxicity against human NCI-H460 cells assessed as reduction in cell viability at 0.5 times of GI50 incubated for 48 hrs by MTT assay (reference value: 92.3 %). In kind it is functional. In a few lines:
as §4

The nature of data set [15]: Lipophilicity, log k of compound in DMPC/buffer incubated for 30 mins by spectrophotometry. In kind it is physicochemical. To be noted: 0.5 h. In a few lines:
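DMPC liposomes made by thin-film hydration in HEPES buffer, extruded at 40 °C. Fixed compound concentration with DMPC 50–1000 μM, incubated 30 min at 37 °C, pH 7.4; spectra 250–500 nm against compound-free references. Second-derivative values fitted (nonlinear least squares) versus lipid concentration to give Kp; lipid molar volume 0.66 L mol⁻¹; mean ± SD of at least three experiments.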

A short description of data set [16]: n-Octanol/water partition coefficient, log P of the compound incubated for 30 mins by spectrophotometry. In kind it is physicochemical.

Active and inactive are the calls of the source. The calls are words filed in the database; no cut-off is given here.

As a reminder, the GI50 is the concentration at which growth is held to half of that of the control. The term logP denotes the decadic logarithm of the partition coefficient of the neutral form, usually between octanol and water. Read a high logP as higher lipophilicity. With `COc1cc(/C=C/C(=O)c2ccc(C)s2)cc(OC)c1OC`, the concentration for 50% growth inhibition (GI50) is 5.56 µM in the data set with MCF7, 5.7 µM in data set [1] and 6.28 µM in the data set with NCI-H460 [2]. For the same compound, the outcome with NCI-H460 [3], in the data set on NCI-H460 [4], in the data set with NCI-H460 [6], with NCI-H460 [7], in the data set with NCI-H460 [9] and in the data set on NCI-H460 [10] was Active. Besides, the Activity in the data set with NCI-H460 [5] was 25.8 - 49.37%; in the data set on NCI-H460 [8], 28%; in the data set on NCI-H460 [11], 67.9%; in the data set with NCI-H460 [12], 96.9%; in the data set with NCI-H460 [13], 46.8%; with NCI-H460 [14], 51.8%. Moreover, the “log Kp” value in data set [15] turned out to be 3.53. Also, the logP at 0.5 h in data set [16] was found to be 3.23.

For the origin of these results see ChEMBL document CHEMBL4406862, “Chalcone derivatives targeting mitosis: synthesis, evaluation of antitumor activity and lipophilicity” (Eur J Med Chem, 2019).
